Holding throughout (format): ADME, organism-based, Macaca mulatta
The nature of data set [1]: Drug level in normal rhesus monkey white matter assessed as standard uptake value at 152.9 MBq, iv after 14 mins by microPET. The following applies: in vivo.
The nature of data set [2]: Drug level in normal rhesus monkey parietal cortex assessed as standard uptake value at 152.9 MBq, iv after 52.5 mins by microPET. The following applies: in vivo, 0.875 h.
A short description of data set [3]: Drug level in normal rhesus monkey thalamus assessed as standard uptake value at 152.9 MBq, iv after 1.5 mins by microPET. As to conditions: in vivo, 0.025 h.
The nature of data set [4]: Drug level in normal rhesus monkey cerebellum assessed as standard uptake value at 152.9 MBq, iv after 14 mins by microPET. The following applies: in vivo. In a few lines:
(§1)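 One normal rhesus monkey received each tracer via the vena saphena, with 1 day between injections. Dynamic μPET ran 180 min for 18F tracers (5×60 s, 5×120 s, 9×300 s, 12×600 s) and 90 min for the 11C tracer (5×60 s, 5×120 s, 9×300 s, 3×600 s). Filtered back-projection reconstruction (RAMP filter) was used. Time-activity curves were drawn to give regional SUV.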

Data set [5] in a line: Drug level in normal rhesus monkey thalamus assessed as standard uptake value at 152.9 MBq, iv after 47.5 mins by microPET. As to conditions: in vivo.
A short description of data set [6]: Drug level in normal rhesus monkey frontal cortex assessed as standard uptake value at 152.9 MBq, iv after 10 mins by microPET. The following applies: in vivo. In a few lines:
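Single normal rhesus monkey; tracer given iv via the vena saphena, 1 day apart from the other tracer injections. Dynamic μPET ran 90 min (5×60 s, 5×120 s, 9×300 s, 3×600 s). Images were reconstructed by filtered back projection with a RAMP filter. Regional time-activity curves were expressed as SUV.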

Data set [7] is described as follows: Drug level in normal rhesus monkey cerebellum assessed as standard uptake value at 152.9 MBq, iv after 3.5 mins by microPET. The following applies: in vivo. In a few lines: as §1
A short description of data set [8]: Drug level in normal rhesus monkey pons assessed as standard uptake value at 152.9 MBq, iv after 4.5 mins by microPET. As to conditions: in vivo, 0.075 h.
Data set [9] in a line: Drug level in normal rhesus monkey white matter assessed as standard uptake value at 152.9 MBq, iv after 6 mins by microPET. As to conditions: in vivo, 0.1 h.
A short description of data set [10]: Drug level in normal rhesus monkey white matter assessed as standard uptake value at 152.9 MBq, iv after 57.5 mins by microPET. The following applies: in vivo.
The nature of data set [11]: Drug level in normal rhesus monkey cerebellum assessed as standard uptake value at 152.9 MBq, iv after 57.5 mins by microPET. As to conditions: in vivo. Summed up:
as §1

Data set [12] in a line: Drug level in normal rhesus monkey white matter assessed as standard uptake value at 152.9 MBq, iv after 17.5 mins by microPET. The following applies: in vivo.
Data set [13] is described as follows: Drug level in normal rhesus monkey frontal cortex assessed as standard uptake value at 109.4 MBq, iv after 6.5 mins by microPET. As to conditions: in vivo.
A short description of data set [14]: Drug level in normal rhesus monkey parietal cortex assessed as standard uptake value at 109.4 MBq, iv after 4.5 mins by microPET. As to conditions: in vivo, 0.075 h.
Data set [15] is described as follows: Drug level in normal rhesus monkey frontal cortex assessed as standard uptake value at 109.4 MBq, iv after 0.875 mins by microPET. As to conditions: in vivo, 52 s.
Data set [16] in a line: Drug level in normal rhesus monkey thalamus assessed as standard uptake value at 109.4 MBq, iv after 22.5 mins by microPET. As to conditions: in vivo, 0.375 h.
The nature of data set [17]: Drug level in normal rhesus monkey cerebellum assessed as standard uptake value at 109.4 MBq, iv after 52.5 mins by microPET. The following applies: in vivo, 0.875 h. Summed up:
as §1

Data set [18] can be described thus: Drug level in normal rhesus monkey cerebellum assessed as standard uptake value at 109.4 MBq, iv after 47.5 mins by microPET. The following applies: in vivo. In a few lines: as §1
Data set [19] is described as follows: Drug level in normal rhesus monkey pons assessed as standard uptake value at 109.4 MBq, iv after 1.5 mins by microPET. As to conditions: in vivo, 0.025 h.
Data set [20] in a line: Drug level in normal rhesus monkey pons assessed as standard uptake value at 109.4 MBq, iv after 6.5 mins by microPET. As to conditions: in vivo.
Data set [21] is described as follows: Drug level in normal rhesus monkey frontal cortex assessed as standard uptake value at 96.3 MBq, iv after 175 mins by microPET. As to conditions: in vivo.
The nature of data set [22]: Drug level in normal rhesus monkey thalamus assessed as standard uptake value at 96.3 MBq, iv after 105 mins by microPET. The following applies: in vivo, 1.75 h.
Data set [23] can be described thus: Drug level in normal rhesus monkey cerebellum assessed as standard uptake value at 96.3 MBq, iv after 52.5 mins by microPET. As to conditions: in vivo, 0.875 h. In a few lines: (§2)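 One normal rhesus monkey, each tracer given iv via the vena saphena (81.2, 96.3 or 109.4 MBq), with 1 day between tracer injections. Dynamic brain μPET over 180 min used frames of 5 × 60 s, 5 × 120 s, 9 × 300 s and 12 × 600 s. Images were reconstructed by filtered back projection with a RAMP filter. Regional time-activity curves were expressed as SUV.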

Data set [24] in a line: Drug level in normal rhesus monkey pons assessed as standard uptake value at 96.3 MBq, iv after 27.5 mins by microPET. As to conditions: in vivo.
A short description of data set [25]: Drug level in normal rhesus monkey cerebellum assessed as standard uptake value at 96.3 MBq, iv after 0.5 mins by microPET. The following applies: in vivo. In a few lines:
as §2

Data set [26] can be described thus: Drug level in normal rhesus monkey pons assessed as standard uptake value at 96.3 MBq, iv after 135 mins by microPET. The following applies: in vivo, 2.25 h.
A short description of data set [27]: Drug level in normal rhesus monkey white matter assessed as standard uptake value at 96.3 MBq, iv after 4.5 mins by microPET. As to conditions: in vivo, 0.075 h.
The nature of data set [28]: Drug level in normal rhesus monkey frontal cortex assessed as standard uptake value at 96.3 MBq, iv after 32.5 mins by microPET. As to conditions: in vivo.
Data set [29] can be described thus: Drug level in normal rhesus monkey pons assessed as standard uptake value at 96.3 MBq, iv after 17.5 mins by microPET. As to conditions: in vivo.
Data set [30] in a line: Drug level in normal rhesus monkey thalamus assessed as standard uptake value at 81.2 MBq, iv after 12 mins by microPET. As to conditions: in vivo, 0.2 h.
Data set [31] can be described thus: Drug level in normal rhesus monkey pons assessed as standard uptake value at 81.2 MBq, iv after 3.5 mins by microPET. As to conditions: in vivo.
Data set [32] in a line: Drug level in normal rhesus monkey cerebellum assessed as standard uptake value at 81.2 MBq, iv after 22.5 mins by microPET. The following applies: in vivo, 0.375 h. Summed up: as §2
The nature of data set [33]: Drug level in normal rhesus monkey parietal cortex assessed as standard uptake value at 81.2 MBq, iv after 12 mins by microPET. As to conditions: in vivo, 0.2 h.
Data set [34] can be described thus: Drug level in normal rhesus monkey frontal cortex assessed as standard uptake value at 81.2 MBq, iv after 65 mins by microPET. The following applies: in vivo.
Data set [35] in a line: Drug level in normal rhesus monkey thalamus assessed as standard uptake value at 81.2 MBq, iv after 145 mins by microPET. The following applies: in vivo.
Data set [36] is described as follows: Drug level in normal rhesus monkey thalamus assessed as standard uptake value at 81.2 MBq, iv after 57.5 mins by microPET. The following applies: in vivo.
Data set [37] in a line: Drug level in normal rhesus monkey thalamus assessed as standard uptake value at 81.2 MBq, iv after 3.5 mins by microPET. As to conditions: in vivo.
Data set [38] in a line: Drug level in normal rhesus monkey cerebellum assessed as standard uptake value at 81.2 MBq, iv after 14 mins by microPET. The following applies: in vivo. In a few lines:
as §2

The results in this text go back to ChEMBL document CHEMBL1154674, “Synthesis and evaluation of three 18F-labeled aminophenylbenzothiazoles as amyloid imaging agents” (J Med Chem, 2009).

On to `[11CH3]Nc1ccc(-c2nc3ccc(O)cc3s2)cc1` [PITTSBURGH COMPOUND B], for which the SUV is 1.428 in data set [1]; 0.799 in data set [2]; 0.487 in data set [3]; 2.11 in [4]; 1.161 in data set [5]; 2.163 in [6]. The SUV in data set [7] came to 2.17; in data set [8] it was 2.008; in data set [9], 1.364; in data set [10] it was 0.957; in [11], 0.764; in data set [12], 1.328.

As for `Nc1ccc2nc(-c3ccc([18F])cc3)sc2c1`, the SUV amounted to 5.35 in data set [13]; 5.12 in [14]; 1.73 in data set [15]; 5.55 in [16]; 3.38 in [17]; 3.54 in data set [18]. For the same compound, the SUV in data set [19] is 2.87; in data set [20], 4.08.

As to `CN(C)c1ccc2nc(-c3ccc([18F])cc3)sc2c1`, the SUV in data set [21] is given as 1.49; in data set [22] it was 2.08; in data set [23], 1.25; in [24] it was 1.61; in [25], 0.54; in data set [26] it was 1.92. For the same compound, the SUV was determined as 1.22 in data set [27], 2.14 in data set [28] and 1.51 in data set [29].

Regarding `CNc1ccc2nc(-c3ccc([18F])cc3)sc2c1`, the SUV in [30] amounted to 4.684; in data set [31], 4.503; in [32], 2.518; in data set [33], 4.756; in data set [34] it was 5.125; in [35], 4.916. In addition, the SUV in [36] was 5.552; in data set [37], 3.83; in [38] it was 2.614.
